This sample holds only a part of the variants without activity.
B1: tRNA (parent)
chain: CUCUCGGUAGCCAAGUUGGUUUAAGGCGCAAGACUUUAAUUUAUCACUACGAAAUCUUGAGAUCGGGCGUUCGACUCGCCCCCGGGAGAUUUUUUCCUCGAGCAA

Variants of: B1
Test: nonsense suppression (GFP-seq) (ratio to wild type); higher = more function; SUP4oc tRNA, yeast GFP reporter sort-seq
Procedure, shortened: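 Yeast carrying genome-integrated SUP4oc tRNA variants from a library with ~3% random mutations were grown in raffinose/galactose medium with 80 mg/L adenine. Each strain also carried a galactose-driven GFP ochre reporter and RFP. Cells were sorted into GFP/RFP bins, and each bin was Illumina-sequenced (phred ≥30). Nonsense suppression (GFPSEQ) is the bin median GFP/RFP, weighted by each variant's estimated cell share per bin, relative to wild-type SUP4oc; variants needed ≥100 reads and ≥30 cells.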

Variant	nonsense suppression
CUCUCGGUGGCCAGGUUGGUUUAAGGCGCAAGACUUUAAUUUAUCACUACGAAAUCUUGAGAUCGGGCGUUCGACUCGCCCCCGGGAGAUUUUUUCCUCGAGCAA [A9G A14G]	0.0311
CUCUCGGUCGCCAAGUUGGUUUAAGGCGCAAGACUUUAAUUUAUCACUACGAAAUCUUGACAUCGGGCGUUCCACUCGCCCCCGGGAGAUUUUUUCCUCGAGCAA [A9C G61C G73C]	≤ 0.026
CUCUCGGUCGCCAAGUUGGUUUAAGGCGCAAGACUUUAAUUUAUCACUACGAAAUCUUGAGAUCGGGCAUUCGACUCGCCCCCGGGAGAUUUUUUCCUCGAGCAA [A9C G69A]	≤ 0.026
CUCUCGGUCGCCAAGUUGGUUUAAGGCGCAAGACUUUAAUUUAUCACUACGAAAUCUUGACAUCGGGCGUUCGACUCGCCCCCGGGAGAUUUUUUCCUCGAGCAA [A9C G61C]	0.791
CUCUCGGUCGCCAAGUUGGAUUAAGGCGCAAGACUUUAAUUUAUCACUACGAAAUCUUGAGAUCGGGCGUUCGACUCGCCCCCGGGAGAUUUUUUCCUCGAGCAA [A9C U20A]	0.183
CUCUCGGUCGCCAAGUUGGUUUAAGGCGCAAGACUUUAAUUUAUCACUACGAAAUCUGGAUAUCGGGCGUUCGACUCGCCCCCGGGAGAUUUUUUCCUCGAGCAA [A9C U58G G61U]	≤ 0.026
CUCUCGGUGGCAAAGUUGGUUUAAGGCGCAAGACUUUAAUUUAUCACUACGAAAUCUUGAGAUCGGGCGUUCGACUCGCCCCCGGGAGAUUUUUUCCUCGAGCAA [A9G C12A]	≤ 0.026
CUCUCGGUGGCCAAGUUGGUUUAAGGCGCAAGACUUUAAUUUAUCACUACGAAAUCUUGAGAUCGGGCGUUAGACUCGCCCCCGGGAGAUUUUUUCCUCGAGCAA [A9G C72A]	0.0268
CUCUCGGUGGCCAAGUUGGUUUAAGGCGCAAGACUUUAAUUUAUCACUACGAAUUCUUGAGAUCGGGCGUUCGACUCGCCCCCGGGAGAUUUUUUCCUCGAGCAA [A9G A54U]	0.196
CUCUCGGUGGCCAAGUUGGUUUAAGGCGCAAGACUUUAAUUUAUCACUACGAACUCUUGAGAUCGGGCGUUCGACUCGCCCCCGGGAGAUUUUUUCCUCGAGCAA [A9G A54C]	0.207
CUCUCGGUGGCCAAGUUGGUUUAAGGCGCAAGACUUUAAUUUAUCACUACGAAAUCUUGAGAUCGGGCGUUCGACUCGCCCCCGGGAGAUUUUUUCCUCGAGCAA [A9G]	0.45
CUCUCGGUCGCCAAGUUGGUCUAAGGCGCAAGACUUUAAUUUAUCACUACGAAAUCUUGAGCUCGGGCGUUCGACUAGCCCCCGGGAGAUUUUUUCCUCGAGCAA [A9C U21C A62C C77A]	≤ 0.026
CUCUCGGUCGCCAAGUUGGUCUAUGGCGCAAGACUUUAAUUUAUCACUACGAAAUCUUGAGAACGGGCUUUCGACUCGCCCCCGGGAGAUUUUUUCCUCGAGCAA [A9C U21C A24U U63A G69U]	≤ 0.026
CUCUCGGUGGCCAAGUUGGUUUAAGGCGCAAGACUUUAAUUUAUCACUACGAAAUCUUGAGAUCGGGUGUUCGACUCGCCCCCGGGAGAUUUUUUCCUCGAGCAA [A9G C68U]	0.153
CUCUCGGUGGCCACGUUGGUUUAAGGCGCAAGACUUUAAUUUAUCACUACGAAGUCUUGAGAUCGGGCGUUCGACUCGCCCCCGGGAGAUUUUUUCCUCGAGCAA [A9G A14C A54G]	≤ 0.026
CUCUCGGUGGUCAAGUUGGUUUAAGGCGCAAGACUUUAAUUUAUCACUACGAAAUCUUGAGAUCGGGCGUUCGACUCGCCCCCGGGAGAUUUUUUCCUCGAGCAA [A9G C11U]	0.0313
CUCUCGGUCGCCAAGUUGGUUUAAGGCGCAAGACUUUAAUUUAUCACUACGAAAUCUUGAGAUCGGGCGUUCGAAUCGCCCCCGGGAAAUUUUUUCCUCGAGCAA [A9C C75A G88A]	≤ 0.026
CUCUCGGUGGCCAAGUUGGUUUAAGGCGCAAGCCUUUAAUUUAUCACUACGAAAUCUUGAGAUCGUGCGUUCGACUCGCCCCCGGGAGAUUUUUUCCUCGAGCAA [A9G A33C G66U]	≤ 0.026
CUCUCGGUGGCCAAGUUGGUUUGAGGCGCAAGACUUUAAUUUAUCACUACGAAAUCUUGAGAUCGGGCGGUCGACUCGCCCCCGGGAGGUUUUUUCCUCGAGCAA [A9G A23G U70G A89G]	≤ 0.026
CUCUCGGUGGCCAAGUUGGUUUAAGGCGCAAGACUUUAAUUUAUCACUACGAAAUCUUGAGAUCGGGCGUUCGCCUCGCCCCCGGGAGAUUUUUUCCUCGAGCAA [A9G A74C]	0.0286
CUCUCGGUCGCCAAGUUGGCUUAAGGCGCAAGACUUUAAUUUAUCACUACGAAAUCUUGAGAUCGGGCGUUCGAAUCGCCCCCGGGAGAUUUUUUCCUCGAGCAA [A9C U20C C75A]	0.566
CUCUCGGUGGCCAAGUUGGUUUAAGGCGCAGGACUUUAAUUUAUCACUACGAAAUCUUGAGAUCGGGCGUUCGACUCGCCCCCGGGAGAUUUUUUCCUCGAGCAA [A9G A31G]	0.259
CUCUCGGUGGCCAAGUUGGUUUAAGGCGCGAGACUUUAAUUUAUCACUACGAAAUCUUGAAAUCGGGCGUUCGACUCGCCCCCGGGAGAUUUUUUCCUCGAGCAA [A9G A30G G61A]	0.291
CUCUCGGUGGCCAAGUUGGUUUAGGGCGCAAGACUUUAAUUUAUCACUACGAAAUCUUGAGAUCGGGCGUUCGACUCGCCCCCGGGAGAUUUUUUCCUCGAGCAA [A9G A24G]	0.0517
CUCUCGGUGGUCAAGUUGGUUUAAGGCGCAAGACUUUAAUUUAUCACUACGAAAUCUUGACAUCGGGCGUUCGACUCGCCCCCGGGAGAUUUUUUCCUCGAGCAA [A9G C11U G61C]	≤ 0.026
CUCUCGGUCGCCAAGUUGGUUUAAGGCGCAAGACUUUAAUUUAUCACUACGAAAUCUUGAGAUCGGGCGUUCGACCCGCCCCCGGGAGAUUUUUUCCUCGAGCAA [A9C U76C]	0.929
CUCUCGGUCGCCAAGUUAGUUUAAGGCGCACGACUUUAAUUUAUCACUACGAACUCUUGAGUUCGGGCCUUCGACUCGCCCCCGGGACAUUUUUUCCUCGAGCAA [A9C G18A A31C A54C A62U G69C G88C]	≤ 0.026

Variant	nonsense suppression
CUCUCGGUGGCCAAGUUGGUUUAAGGCGCAAGUGUUUAAUUUAUCACUACGAAAUCUUGAGAUCGGGCGUACGACUCGCCCCCGGGAGAUUUUUUCCUCGAGCAA [A9G A33U C34G U71A]	≤ 0.026
CUCUCGGUGGCCCAGUUGGUUUAAGGCGCAAGAGUUUAAUUUAUCACUACGAAAUCUUGAGAACGGGCGUUCGACUCGCCGCCAGUAGAUUUUUUCCUCGAGCAA [A9G A13C C34G U63A C81G G84A G86U]	≤ 0.026
CUCUCGGUCGCCAAGUUGGGGUAAGGCGCAAGACUUUAAUUUAUCACUACGAAAUCUUGAGAUCGGGCGUUCGACUCGCCCCCGGAAGAUUUUUUCCUCGAGCAA [A9C U20G U21G G86A]	≤ 0.026
CUCUCGGUCGCCAAGUUGGUUUAAGGCGCAAGACAUUAAUUUAUCACUACGAAAUCUUGAGAUCGGGCGUUCGACUCGCCCCCGGGAGAUUUUUUCCUCGAGCAA [A9C U35A]	≤ 0.026
CUCUCGGUCGCCAAGUUGGUUUAAGGCGCAAGACUUUAAUUUAUCACUACGAAAUCUUGAGAUCGGGCGUUCGACUCGCCCCCGUGAGAUUUUUUCCUCGAGCAA [A9C G85U]	0.04
CUCUCGGUGGCCAAGUUGGUUUAAGGCGUAAGACUUUAAUUUAUCACUACGAAAUCUUGAGAUCGGGCGUUCGACUCGCCCCCGGGAGAUUUUUUCCUCGAGCAA [A9G C29U]	0.2
CUCUCGGUCGCCAAGUUGGUUAAAGGCGCAAGACUUUAAUUUAUCACUACGAAAUCUUGAGAUCGGGCGUUCGACUCGCCCCCGGGAGAUUUUUUCCUCGAGCAA [A9C U22A]	0.709
CUCUCGGUCGCCAAGUUGGUUGAAGGCGCAAGACUUUAAUUUAUCACUACGAAAUCUUGAGAUCGGGCGUUCGACUCGCCCCCGGGAGAUUUUUUCCUCGAGCAA [A9C U22G]	0.878
CUCUCGGUGGCCUAGUUGGUUUAAGGCGCAAGACUUUAAUUUAUCACUACGAAAUCUUGAGAUCGGGCGUUCGCCUCGCCCCCGGGAGAUUUUUUCCUCGAGCAA [A9G A13U A74C]	≤ 0.026
CUCUCGGUGGCCAAGUUGGUUUAAGGCGCAAGACUUUAAUUUAUCACUACGAAUUCUUGAGAUCGGGCGCUCGACUCGCCCCCGGGAGAUUUUUUCCUCGAGCAA [A9G A54U U70C]	≤ 0.026
CUCUCGGUCGCCAAGUUGGGUUAAGGCGCAAGACUUUAAUUUAUCACUACGAAAUCUUGAUAUCGGGUGUUCGACUCGCCCCCGGGAGAUUUUUUCCUCGAGCAA [A9C U20G G61U C68U]	≤ 0.026
CUCUCGGUCGCCAAGUUGGUUUAAGGCGCAAGACUUUAAUUUAUCACUACGAAAUCUUGAGAUCGGGCGUUCAACUCGCCCCCGGGAGAUUUUUUCCUCGAGCAA [A9C G73A]	0.215
CUCUCGGUCGCCAAGUGGGUUUAAGGCGCAAGACUUUAAUUUAUCACUACGAAAUCUUGAGAUCGGGCGUUCGACUCGCCCCCGGGAGAUUUUUUCCUCGAGCAA [A9C U17G]	0.595
CUCUCGGUGGCCAAGUUGGUUUAAGGCGCGAGACUUUAAUUUAUCACUACGAAAUCUUGAGAUCGGGCGUUCGACUCGCCCCCGGGAGAUUUUUUCCUCGAGCAA [A9G A30G]	0.466
CUCUCGGUGGCCAAGUUGGUUUAAGGCGCUAGACUUUAAUUUAUCACUACGAAAUCUUGAGAUCGGGCGUUCGACUCGCCCCCGGGAGAUUUUUUCCUCGAGCAA [A9G A30U]	0.163
CUCUCGGUGGCCAAGUUGGUUUAAGGCGCAAGACUUUAAUUUAUCACUACGAAAUCUUGCGAUCGGGCGUUCGACUCGCCCCCGGGAGAUUUUUUCCUCGAGCAA [A9G A60C]	≤ 0.026
CUCUCGGUGGCCAAGUUGGUUUAAGGCGCAAGACUUUAAUUUAUCACUACGAAAUCUUGGGAUCGGGCGUUCGACUCGCCCCCGGGAGAUUUUUUCCUCGAGCAA [A9G A60G]	0.222
CUCUCGGUCGCCAAGUUGGUAUAAGGCGCAGGACUUUAAUUUAUCACUACGAAAUCUUGAGAUCGGGCGUCCGACUCGCCCCCGGGAGAUUUUUUCCUCGAGCAA [A9C U21A A31G U71C]	≤ 0.026
CUCUCGGUGGCCGAGUUGGUUUAAGGCGCAAGACUUUAAUUUAUCACUACGAAAUCUUGAGAUCGGGCGUUCGACUCGCCCCCGGGAGAUUUUUUCCUCGAGCAA [A9G A13G]	0.205
CUCUCGGUGGCCCAGUUGGUUUAAGGCGCAAGACUUUAAUUUAUCACUACGAAAUCUUGAGAUCGGGCGUUCGACUCGCCCCCGGGAGAUUUUUUCCUCGAGCAA [A9G A13C]	0.183
CUCUCGGUCGCCAAGUUGGUUUAAGGCGCAAGACUUUAAUUUAUCACUACGAAAUCUUGAGAGCGGGCGUUCGACUCGCCCCCGGGAGAUUUUUUCCUCGAGCAA [A9C U63G]	0.0362
CUCUCGGUCGCCAAGUUGGUUUAAGGCGCAAGACUUUAAUUUAUCACUACGAAAUCUUGAGACCGGGCGUUCGACUCGCCCCCGGGAGAUUUUUUCCUCGAGCAA [A9C U63C]	0.202
CUCUCGGUCGCCAAGUUGGUUUAAGGCGCAAGACUUUAAUUUAUCACUACGAAAUCUUGAGAUCGGGCGUUCGAAUCGCCCCCGGGAGAUUUUUUCCUCGAGCAA [A9C C75A]	0.938
CUCUCGGUGGCCAAGUUGGUUUAAGGCGUAAGACUUUAAUUUAUCACUACGAAAUCUUGAGAUCGGGCGUUCGAGUCGCCCCCGGGAGAUUUUUUCCUCGAGCAA [A9G C29U C75G]	0.252
CUCUCGGUGGCCAAGUUGGUUUAAGGGGCAAGACUUUAAUUUAUCACUACGAAAUCUUGAGAUCGGGCGUUCGACUCGCCCCCGGGAGAUUUUUUCCUCGAGCAA [A9G C27G]	≤ 0.026
CUCUCGGUGGCCAAGUUGGUUUAAGGUGCAAGACUUUAAUUUAUCACUACGAAAUCUUGAGAUCGGGCGUUCGACUCGCCCCCGGGAGAUUUUUUCCUCGAGCAA [A9G C27U]	0.0421
CUCUCGGUGGCCAAGUUGGUUUAAGGCGCUAGACUUUAAUUUAUCACUACGAAAUCUAGAGAUCGGGCGUUCGACUCGCCCCCGGGAGAUUUUUUCCUCGAGCAA [A9G A30U U58A]	0.23

Reference: the RNAGym collection of RNA variant scans (doi:10.1101/gad.245936.114)
